Source: PubChem BioAssay (Sanford-Burnham Center for Chemical Genomics)
Scp1 inh – inhibitors of human Scp-1 phosphatase. Q9GZU7. actives 0.88% (n = 340,000). inhibition, % at 20 µM. Recombinant Scp1, phosphopeptide, malachite green phosphate absorbance;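 active = inhibition above about 50% at 20 µM, limit read from the data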;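 note: plate controls were DMSO wells with enzyme for no effect and wells lacking enzyme for full effect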
Target sequence (Q9GZU7 76-261 limits assumed): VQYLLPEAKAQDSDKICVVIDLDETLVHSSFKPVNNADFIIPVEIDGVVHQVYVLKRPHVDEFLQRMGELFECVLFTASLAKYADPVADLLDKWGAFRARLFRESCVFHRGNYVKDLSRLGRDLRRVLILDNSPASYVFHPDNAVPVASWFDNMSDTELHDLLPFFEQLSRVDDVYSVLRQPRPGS
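System: SCP-1 catalytic domain; Reagent: Phospho 17-mer peptide substrate; Doses: one concentration, 20 µM, with 1.0% DMSO; Incubation: 45 min room-temperature reaction, 5 min colour, 30 min stabiliser; Signal: Phosphate-binding colour reagent, absorbance read at 630 nm.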
STEP block – blocks human striatal-enriched tyrosine phosphatase; AID 588621; P54829; inhibition, % at 20 µM; recombinant STEP, OMFP fluorogenic substrate, fluorescence; actives 0.25% (n = 360,000);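 active = inhibition at 20 µM, scaled per plate between control wells, above about 37%, limit read from the data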;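 note: 0% = DMSO with enzyme and substrate and 100% = substrate only without enzyme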
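System: STEP (striatal-enriched tyrosine phosphatase) enzyme, cell-free; medium: Bis-Tris pH 6.0 buffer with DTT, detergent; dosing: 20 µM, 1% DMSO; times: reaction 20 min, ambient temperature; detection: fluorescence, 480/540 nm; read-out basis: normalized % inhibition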
DNMT1 block – DNMT1 (human) enzyme inhibition. DNMT1 molecular beacon, Hinp1I cleavage, fluorescence. inhibition (reported as % activation of signal), % at 10 µM. actives 0.83% (n = 360,000). AID 588458; in the data active = inhibition above about 50%
SUMO1 PPI mod – alters human SUMO1 binding to SIM partners | P63165 | SUMO1 binding to a labelled peptide, TR-FRET, 1 h | inhibition, % at 20 µM | actives 0.33% (n = 360,000) | AID 602429; in the data active = inhibition above about 37%
Target sequence (P63165 whole entry, looked up): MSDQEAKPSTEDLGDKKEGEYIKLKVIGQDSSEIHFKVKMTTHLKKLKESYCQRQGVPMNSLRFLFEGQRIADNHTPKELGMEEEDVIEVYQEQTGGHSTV
LMPTP inh – blocks human LMPTP phosphatase. recombinant LMPTP-A, OMFP fluorogenic substrate, fluorescence intensity. inhibition, % at 20 µM. AID 651560. actives 0.22% (n = 360,000). P24666;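 active = compounds that cut the enzyme signal by at least half of the control window in the single-dose screen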;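 note: plate controls were DMSO wells with enzyme plus substrate for no effect and substrate without enzyme for full effect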
Target sequence (P24666 whole entry, looked up): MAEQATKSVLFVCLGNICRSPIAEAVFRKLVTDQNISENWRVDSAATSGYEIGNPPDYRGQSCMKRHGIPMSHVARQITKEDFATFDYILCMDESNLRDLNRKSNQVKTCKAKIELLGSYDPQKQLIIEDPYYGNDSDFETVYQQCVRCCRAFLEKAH
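Test system – LMPTP-A phosphatase enzyme · Quantity – 0.625 nM LMPTP-A final · Reagent – OMFP substrate, 400 µM final · Dosing – one test concentration per compound, 20 µM, with 3% DMSO overall · Timing – 50 min enzyme reaction at room temperature, protected from light · Detection – fluorescence intensity · Controls – substrate-only low control, DMSO enzyme-plus-substrate high control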
* hit, by the source's call; ! = repeats disagree. An excerpt weighted towards active compounds, which were near 1.7% of everything screened.

For CN(C)[C@@H]1C(=O)C(C(N)=O)=C(O)[C@@]2(O)C(=O)C3=C(O)c4c(O)cccc4[C@@](C)(O)C3[C@H](O)C12 (some centres not stated) the results were Scp1 inh 35.1, STEP block 18.5, DNMT1 block 89.1*!, SUMO1 PPI mod 58.7*! and LMPTP inh 64.0*.
For CCOC(=O)[C@]12Cc3cc(OC)ccc3[C@H]1N(Cc1ccccc1)C(=O)c1ccccc12 the results were Scp1 inh -11.2, STEP block 1.5, DNMT1 block 4.8, SUMO1 PPI mod 4.2 and LMPTP inh 2.4.
Screening Cc1ccc(N2C(=O)NC(=O)/C(=C\c3cn(CC(=O)O)c4ccccc34)C2=O)cc1 returned Scp1 inh -8.3, STEP block -1.0, DNMT1 block 6.3, SUMO1 PPI mod -2.2 and LMPTP inh 2.1.
CCOC(=O)[C@]12Cc3ccc4ccccc4c3[C@H]1N(Cc1ccccc1)C(=O)c1ccccc12 was read as SUMO1 PPI mod 8.3 and LMPTP inh 2.3.
Screening O=c1[nH]c2ccccc2n1C1CCN(C(c2cc3ccccc3o2)c2nnnn2Cc2ccccc2)CC1 (configuration not stated) returned STEP block 1.0, DNMT1 block -12.1, SUMO1 PPI mod -12.0 and LMPTP inh 4.4.
Screening CSc1nc(N)c(N=Nc2ccc([As](=O)(O)O)cc2)c(=O)[nH]1 returned Scp1 inh 16.2, STEP block 0.3, DNMT1 block 17.9, SUMO1 PPI mod 39.2* and LMPTP inh 43.3.
`O=C(O)Cn1cc(/C=C2\C(=O)NC(=O)N(Cc3ccco3)C2=O)c2ccccc21` gave Scp1 inh 53.1*, STEP block 7.2, DNMT1 block 89.6*, SUMO1 PPI mod 27.4 and LMPTP inh 4.6.
For CCCCn1c(NS(=O)(=O)c2ccccc2)c(C(=O)OCC)c2nc3ccccc3nc21 the results were Scp1 inh -14.0, STEP block 3.0, DNMT1 block 68.5*, SUMO1 PPI mod 49.4* and LMPTP inh 9.3.
Cc1ccc(-n2c(=O)[nH]c3ccccc3c2=O)cc1[N+](=O)[O-] was read as STEP block -0.4, DNMT1 block -10.1, SUMO1 PPI mod 9.6 and LMPTP inh 0.6.
O=C1NC(=O)N(c2ccccc2)C(=O)/C1=C\c1ccc([N+](=O)[O-])s1 was read as Scp1 inh 16.8.
For C[C@H](CO)N1C[C@H](C)[C@@H](CN(C)C(=O)Oc2ccc3ccccc3c2)OCc2cn(nn2)CCCC1=O the results were STEP block 2.6, DNMT1 block 1.6, SUMO1 PPI mod 2.1 and LMPTP inh -1.8.
`S=P(NCCSCc1ccccc1)(N1CC1)N1CC1` gave Scp1 inh -21.5, STEP block 3.6, DNMT1 block -11.8, SUMO1 PPI mod -21.9 and LMPTP inh 5.3.
Screening CN1CCc2cc3c(c4c2C1Cc1ccccc1-4)OCO3 (configuration not stated) returned Scp1 inh 5.5, STEP block 2.2, DNMT1 block 59.2*, SUMO1 PPI mod -9.7 and LMPTP inh 8.9.
Screening Cc1cc2c(C(C)C)c(O)c(O)c(C=O)c2c(O)c1-c1c(C)cc2c(C(C)C)c(O)c(O)c(C=O)c2c1O returned STEP block -4.4, DNMT1 block 22.1, SUMO1 PPI mod 57.9* and LMPTP inh 12.2.
Screening Cn1ncnc2c(=O)n(C)c(=O)nc1-2 returned Scp1 inh -7.7, STEP block 85.4*, DNMT1 block 108.8*, SUMO1 PPI mod 29.2 and LMPTP inh 75.4*.
`c1ccc(C2(NC3=NCCO3)CCCCC2)cc1` gave STEP block -0.2, DNMT1 block 2.4, SUMO1 PPI mod -1.0 and LMPTP inh 0.8.
Screening O=C1NC(=S)NC(=O)C1=Cc1ccc(Br)s1 returned Scp1 inh 84.3*, STEP block 19.6, DNMT1 block 56.9*, SUMO1 PPI mod 17.0 and LMPTP inh 10.1.
For COc1ccc(OC)c(N2C(=O)NC(=O)/C(=C\c3ccc([N+](=O)[O-])s3)C2=O)c1 the results were Scp1 inh 3.5, STEP block 4.1, DNMT1 block 16.4, SUMO1 PPI mod 48.0* and LMPTP inh 4.7.
For C[C@]1(O)CCC2C3CC[C@H]4C[C@@H](OC(=O)[C@@H](N)CCCCN)CC[C@]4(C)C3CC[C@@]21C (some centres not stated) the results were STEP block -3.8, DNMT1 block -2.5, SUMO1 PPI mod -108.0 and LMPTP inh -5.3.
